A selection: hits, their analogues and other compounds. The true share with any hit is near 3.7%.
KCNK3 inh: human KCNK3 channel inhibition, primary screen; O14649; CHO-KCNK3 thallium flux, FluxOR fluorescence; active compounds read low; B-score at 10 µM; 340,000 compounds, 0.84% hits;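 active means B-score under library mean minus 4 SD, starting fluorescence ratio at most library mean plus 5 SD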;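 further: more negative B-score means stronger inhibition of thallium flux through KCNK3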
KCNK9 block: blocks the human KCNK9 two-pore domain potassium channel. AID 488922. 310,000 compounds, 1.2% hits. HEK293 KCNK9, FluxOR thallium flux fluorescence; active compounds read low. B-score at 10 µM;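 active means ratio B-score over 3 SD below the library mean, with starting fluorescence within 5 SD of its mean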;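 further: negative B-score means less thallium flux so channel inhibition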
hERG rescue: compounds protecting human hERG from proarrhythmic drug block; activation (rescue from dofetilide block), less the hit threshold, % at 10 µM; 310,000 compounds, 0.51% hits; Q12809; CHO-hERG, FluxOR thallium flux, dofetilide IC70 present;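 active means activation above the mean of controls blocked by dofetilide plus 5 SD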;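 further: thallium influx through hERG after potassium depolarization seen as dye fluorescence rise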
KCNQ1 block: blocks the human KCNQ1 potassium channel; P51787; CHO-K1 KCNQ1, FluxOR thallium flux fluorescence; active compounds read high; B-score at 10 µM; 310,000 compounds, 1.3% hits; AID 2642;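 active means compounds whose thallium flux B-score, printed positive for inhibition, exceeds three library SD while starting fluorescence stays within three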;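 further: channel opened by potassium depolarization with thallium stimulus after 20 min compound exposure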
Target sequence (P51787 whole entry, looked up): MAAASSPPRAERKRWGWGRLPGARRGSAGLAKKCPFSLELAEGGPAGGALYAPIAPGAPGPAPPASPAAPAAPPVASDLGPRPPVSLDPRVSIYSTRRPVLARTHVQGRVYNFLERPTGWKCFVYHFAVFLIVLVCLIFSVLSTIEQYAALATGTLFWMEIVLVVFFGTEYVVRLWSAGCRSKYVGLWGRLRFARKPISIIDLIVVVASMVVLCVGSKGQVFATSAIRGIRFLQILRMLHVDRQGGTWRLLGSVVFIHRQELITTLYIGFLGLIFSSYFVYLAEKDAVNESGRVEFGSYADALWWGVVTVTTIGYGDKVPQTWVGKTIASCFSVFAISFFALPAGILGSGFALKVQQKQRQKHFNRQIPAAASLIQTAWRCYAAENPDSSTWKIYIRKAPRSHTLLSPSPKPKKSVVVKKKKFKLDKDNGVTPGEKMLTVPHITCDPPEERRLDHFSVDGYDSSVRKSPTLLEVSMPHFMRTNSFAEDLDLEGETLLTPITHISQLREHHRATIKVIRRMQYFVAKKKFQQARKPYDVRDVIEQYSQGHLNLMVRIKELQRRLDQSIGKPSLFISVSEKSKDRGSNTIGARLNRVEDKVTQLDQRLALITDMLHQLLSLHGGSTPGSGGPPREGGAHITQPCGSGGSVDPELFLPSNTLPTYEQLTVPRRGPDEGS
Kir21 block: blocks the mouse Kir2.1 inward-rectifier potassium channel. HEK293-Kir2.1, FluxOR thallium flux fluorescence; active compounds read low. P35561. 310,000 compounds, 0.85% hits. B-score at 10 µM;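 active means fluorescence ratio B-score at or below minus 3 SD of library scores, with starting-brightness B-score within 2 SD, cut at about -4.2 in these data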;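 further: channel flux triggered by added potassium and thallium sulfate stimulus; B-score of peak minus minimum fluorescence over baseline after thallium stimulus; more negative B-score means stronger Kir2.1 block with less thallium influx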
KCNQ1 act: potentiators or activators of human KCNQ1 potassium channel | CHO-K1 KCNQ1, thallium flux FluxOR fluorescence; active compounds read high | B-score at 10 µM | P51787 | 310,000 compounds, 0.35% hits | AID 2648;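 active means fluorescence ratio B-score, a plate-corrected score, at least three library SD, with initial intensity B-score within 5 SD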
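Assay system: CHO-K1 cells stably expressing KCNQ1; Medium: assay buffer with matched DMSO; Also added: K+/Tl+ depolarizing stimulus; Dosing: single dose; Timing: dye 90 min, compound 20 min, room temperature; Measured by: kinetic FluxOR thallium fluorescence, 10-s 1-Hz baseline, 110-s post-stimulus read; Read-out: peak-minus-minimum fluorescence over initial fluorescence, negative-control normalized, B-scored.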
KCNK9 block conf: human KCNK9 inhibitor confirmation | inhibition, % at 10 µM | shares compounds with KCNK9 block | HEK293 KCNK9 cells, FluxOR thallium flux fluorescence | 4,900 compounds, 43% hits;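 active means thallium signal inhibited by more than 5 SD of the compound-free buffer control wells, on both duplicate plates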
Kir2-1 spec: mouse Kir2.1 off-target activity of KCNK9 modulators; shares compounds with KCNK9 block; Kir2.1 cells, FluxOR thallium flux fluorescence; inhibition, % at 10 µM; 4,900 compounds, 4% hits; AID 492993;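 active means thallium signal drop more than 5 SD beyond the mean of the no-compound control wells, seen in both duplicate plates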;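 further: signal is fluorescence rise after thallium addition divided by baseline fluorescence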
KCNK9 uninduced: second check of KCNK9 modulator effects in non-induced HEK293 cells; shares compounds with KCNK9 block; FluxOR thallium flux; inhibition, % at 10 µM; 4,900 compounds, 40% hits;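 active means thallium signal drop beyond 5 SD of the untreated control mean, on both duplicate plates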
KCNK3 inh conf: confirmation of human KCNK3 two-pore domain potassium channel inhibitors | CHO-KCNK3 thallium flux, FluxOR fluorescence; 0% buffer, 100% carvedilol maximal block | ratio percent of control, % at 10 µM | shares compounds with KCNK3 inh | 2,400 compounds, 99% hits;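 active means ratio percent of control, averaged over triplicates, above buffer control mean plus 5 SD, cut at about 64% in these data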;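 further: ratio is the fluorescence rise from min to max over baseline after thallium stimulus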
KCNK3 uninduced: activity in cells without induced KCNK3 expression; shares compounds with KCNK3 inh; non-induced KCNK3 parental cells, FluxOR thallium flux; active compounds read low; thallium flux ratio (lower = more inhibition) at 10 µM; 2,400 compounds, 40% hits; AID 651747;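 active means thallium flux ratio, averaged over three wells, more than 5 SD below the buffer control mean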;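 further: host cells are CHO cells without KCNK3 induction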
A number is an active result; i = inactive; nt = no result given.

SMILES	KCNK3 inh	KCNK9 block	hERG rescue	KCNQ1 block	Kir21 block	KCNQ1 act	KCNK9 block conf	Kir2-1 spec	KCNK9 uninduced	KCNK3 inh conf	KCNK3 uninduced
O=C(Nc1cccc(-c2cn3c(n2)SCC3)c1)c1ccc(Br)o1	i	-10	i	i	i	i	37.0%	i	i	109.3	i
COc1ccc(CN(C)C(=O)c2oc3ccccc3c2CSC)cc1F	-11	-12	i	i	i	i	67%	i	30%	104	i
Cc1cccc(NC(=O)c2ccc(COc3ccc(Cl)cc3Cl)o2)n1	i	i	i	i	i	i	i	i	i	nt	nt
CCn1c(SCc2ccc(OC)c(F)c2)nc2ccccc2c1=O	-12	-20	i	i	i	i	78%	i	46%	107	i
S=C(Nc1ccccc1)N1CCOCCOCCN(C(=S)Nc2ccccc2)CCOCCOCC1	-9.08	-10.6	i	i	i	i	28.5%	i	i	96.0	0.135
CC(C)C[C@@H](CN(N=O)[C@@H](Cc1ccccc1)CN(C)N=O)N(CCc1ccccc1)N=O	i	i	i	i	i	i	nt	nt	nt	nt	nt
Cc1cc2nc(-c3cccc(NC(=O)c4ccc(Br)o4)c3)oc2cc1C	-9.51	-9.83	i	i	i	i	37.5%	i	i	121.0	0.143
CN(CCOc1ccc(Cl)cc1)Cc1cccc(S(=O)(=O)N(C)C)c1	-9.2	-9.7	i	i	i	i	45%	i	52%	103	i
S=C(NCCCN1CCOCC1)NC1CC1	i	i	i	i	i	i	nt	nt	nt	nt	nt
Cc1ccc([N+](=O)[O-])cc1-c1[nH]c(-c2ccc(O)c(O)c2)nc1-c1ccccc1	-9.8	-9.01	i	i	i	i	39.5%	i	i	111.3	i
Cc1c(N=C2N=C(NC(=O)c3cccs3)c3ccccc32)c(=O)n(-c2ccccc2)n1C	-9.92	-9.17	i	i	i	i	56.0%	i	56.0%	141.3	0.101
O=C(NCc1ccccc1)C1=C[C@H](C2CCCCC2)C[C@H](OCc2ccc(CO)cc2)O1	i	i	i	i	i	i	i	i	i	nt	nt
CC(C)(C)c1ccc(C(=O)CC(Sc2ccc(Cl)cc2)C(=O)O)cc1 (stereo unspecified)	i	i	i	i	i	i	i	i	i	nt	nt
COCCN1Cc2cccc(C(=O)Nc3cccc(-c4nc5ccccc5[nH]4)c3)c2C1=O	-10	-13	i	i	i	i	58%	i	i	120	0.15
CC(C)(C)[C@H]1C=C(C(=O)NCc2ccccc2)O[C@@H](OCCCCO)C1	i	i	i	i	i	i	i	i	i	nt	nt
CN(C)S(=O)(=O)N1CCCC(C(=O)c2ccc(-c3ccccc3)c(F)c2)C1 (stereo unspecified)	-10.8	-8.38	i	i	i	i	30.5%	i	45.0%	118.7	i
COc1ccc(/C=N\NC(=O)c2sccc2C)cc1Cn1nc(C)cc1C	-8.8	-8.2	i	i	i	i	i	i	i	88	i
Cc1c(NC(=O)CSc2nnc3sc4ccccc4n23)c(=O)n(-c2ccccc2)n1C	i	i	i	i	i	i	nt	nt	nt	nt	nt
CC(C)CCN(C(=S)Nc1cccc(C(F)(F)F)c1)C(C)c1ccccn1 (stereo unspecified)	-14	-9.33	i	i	i	i	63.5%	i	42.0%	130.3	0.129
Cn1cccc1/C=C1\CCC/C(=C\c2cccn2C)C1=O	-12	-9.56	i	14	i	i	77.5%	60.5%	i	i	i
O=Cc1cc(N=Nc2cccc(C(=O)O)c2)ccc1O	i	i	i	i	i	i	nt	nt	nt	nt	nt
O=C(Nc1ccc(Cl)c(S(=O)(=O)N2CCOCC2)c1)c1cc(-c2ccccn2)nc2ccccc12	-8.8	-9.5	i	i	i	i	i	i	i	123	i
CCOc1ccccc1N1CCN(Cc2cn[nH]c2-c2ccc(F)cc2)CC1	i	i	i	i	i	i	nt	nt	nt	nt	nt
CCOc1ccc(CCNC(=O)COC(=O)c2cccc(S(=O)(=O)N3CCCC3)c2)cc1OCC	-9.22	-9.42	i	i	i	i	38.5%	i	36.5%	65.0	i
C#CCOc1nc(Nc2cccc([N+](=O)[O-])c2)nc(OCC#C)n1	-11	-18	i	i	i	i	51%	i	i	107	i
SMILES	KCNK3 inh	KCNK9 block	hERG rescue	KCNQ1 block	Kir21 block	KCNQ1 act	KCNK9 block conf	Kir2-1 spec	KCNK9 uninduced	KCNK3 inh conf	KCNK3 uninduced
Cc1ccc(S(=O)(=O)n2nc(OC(=O)c3cccc(F)c3)cc2N)cc1	i	i	i	i	i	i	nt	nt	nt	nt	nt
CCOCC(=O)Nc1cc(C(F)(F)F)ccc1Oc1cccc(Br)c1	i	-12	i	i	i	i	74%	i	54%	99	i
COc1cc(N=c2ssnc2Cl)c(OC)cc1Cl	i	i	i	i	i	i	i	i	i	nt	nt
BrC(=C\c1ccccc1)/C=N/N1CCN(Cc2ccccc2)CC1	i	i	i	i	i	i	nt	nt	nt	nt	nt
CC(NC(=O)/C(C#N)=C/c1cn(-c2ccccc2)nc1-c1ccc(F)cc1)c1ccccc1 (stereo unspecified)	i	i	i	i	i	i	i	i	i	nt	nt
O=C(c1ccc(Cl)c(S(=O)(=O)N2CCOCC2)c1)N(c1ccccn1)C1CCCCC1	i	i	i	i	i	i	i	i	i	nt	nt
COc1ccc(C(=O)C2CCCN(C(=O)c3cccc(Cl)c3F)C2)cc1OC (stereo unspecified)	i	i	i	i	i	i	i	i	i	nt	nt
COc1ccc(CCN(C)C(=O)C2CCCN(C3CCN(Cc4ccccc4)CC3)C2)cc1OC (stereo unspecified)	i	i	i	i	i	i	nt	nt	nt	nt	nt
COc1ccc(S(=O)(=O)CC(=O)Nc2nnc(C(F)(F)F)s2)cc1	i	i	i	i	i	i	nt	nt	nt	nt	nt
COC(=O)COc1ccc(/C=N/NC(=O)CN(c2ccccc2OC)S(=O)(=O)c2ccccc2)cc1	-16	-13	i	i	i	i	i	i	i	116	0.14
Cc1cc(C=O)c(C)n1-c1ccc(NC2CCCC2)c([N+](=O)[O-])c1	-9.1	-17	i	6	i	i	60%	i	37%	122	i
S=C(NC1CCCCC1)N(CCc1nc2ccccc2[nH]1)C1CCCC1	-10	i	i	i	i	i	i	i	i	118	0.13

High-throughput results as filed in PubChem.
